Data: PubChem BioAssay
Records with an inconclusive call do not appear.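 The calls were made as follows, unless noted: active = viability increase at or above a cutoff of the median across tested compounds plus 3 SD (cut at about 8.5% in these data, passing the limit was not always enough); inconclusive = some gains above the cutoff, reason not given; inactive = the rest.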

Key:
[1] = S. cerevisiae growth inhibition in permissive medium (OD615), pilot counter-assay for S. cerevisiae lifespan shortening project, permissive growth control (AID 705;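 active = growth inhibition above 25% in both replicates, a cutoff set 3 SD above the mean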); conditions: OD615, 24 h, at 10 µM, hits give high values
How it was run: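 System: Engineered DeaD yeast | Buffer or medium: SC raffinose/galactose permissive medium | Doses: 10 µM single dose, 0.25% DMSO | Times: 24 h exposure, 30 °C | Measured by: OD615 turbidity read | Read-out: Yeast growth inhibition indicated by reduced 24 h OD615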

[2] = S. cerevisiae growth inhibition in restrictive medium, OD615, pilot screen, restrictive growth control, yeast lifespan reduction project (AID 706;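 active = growth inhibition above a set limit, 3 SD over mean compound inhibition, in both replicates, cut at about 43% in these data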;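 also: modified DeaD lifespan yeast strain shifted to restrictive glucose medium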); conditions: OD615, 48 h, at 10 µM, hits give high values
How it was run: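 Assay system: engineered S. cerevisiae DeaD strain; Buffer or medium: CSMM-D glucose medium; Dosing: 10 µM compound, 0.25% DMSO; Times: cell pre-growth 4 h, compound exposure 48 h, 30 °C; Detection: absorbance (optical density) measured at 615 nm.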

[3] = doxorubicin toxicity protection in MRP-1 cells – H69AR cells, CellTiter-Glo, duplicate, MRP-1 activator project, pilot screen (AID 807); conditions: H69AR viability with doxorubicin, CellTiter-Glo luminescence; at 10 µM; hits give high values;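 also: compound pretreatment 18-22 h then 72 h combined with doxorubicin; 0% = doxorubicin alone and 100% = vehicle without doxorubicin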
[4] = viability of PTEN-null HCT116 cells – cell-based, HCT116 clonal line, CellTiter-Glo, pilot screen (AID 824;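 active = viability at or below 27.92% in each of two runs, the all-compound median minus 4 SD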;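 also: 0% = 20 µM Hyamine control and 100% = vehicle cell control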); conditions: HCT116 PTEN-deleted viability, 60 h, at 10 µM, hits give low values
[5] = RAM pathway blockade in budding yeast – dse1pr::URA3 reporter, 5-FOA selection, pilot screen (AID 869;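 active = inhibition over a set limit, the all-compound mean plus 3 SD, in both replicate runs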;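 also: 0% = DMSO wells with no growth and 100% = 10 µM 1-NA-PP1 with full growth; RAM network block rescues cells from 5-FOA so hits raise OD615 growth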); conditions: S. cerevisiae dse1pr::URA3 5-FOA growth, OD615, 2 d; at 10 µM; hits give high values; strain carries analog-sensitive mutant Cbk1 kinase
[6] = RAM signaling pathway blockade in yeast – S. cerevisiae, Pdr1DBD-CYC8 efflux-inhibited sensitized strain, primary screen (AID 1298;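 active = RAM network inhibition above 8.4% in each of two replicates, 3 SD over the compound average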;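 also: 0% = DMSO untreated cells without growth and 100% = 10 µM 1-NA-PP1 full growth; higher means more yeast growth rescued from 5-FOA killing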); conditions: S. cerevisiae cbk1-as DSE1-URA3 strain, 5-FOA growth OD615, 2 d; at 50 µM; hits give high values

CCNc1nc(NCC)nc(OCCNS(=O)(=O)c2cc(C)ccc2C)n1
inactive: growth inhibition [1] 7.46% | growth inhibition [2] 6.54% | viability increase [3] -2.5% | viability [4] 95.3% | inhibition [5] 0.235% | RAM network inhibition [6] 1.53%

Cc1ccc(C(=O)NCCNC(=O)CN2CCCC2)cc1
inactive: growth inhibition [1] -7.48% | growth inhibition [2] 3.55% | viability increase [3] -0.66% | viability [4] 103% | inhibition [5] 2.21% | RAM network inhibition [6] 5.7%

Fc1cccc(Cl)c1CSc1ncn[nH]1
inactive: growth inhibition [1] -4.97% | growth inhibition [2] 10.7% | viability increase [3] 0.29% | viability [4] 85.6% | inhibition [5] 0.52% | RAM network inhibition [6] 2.05%

O=C(C1CC1)N1CCc2cc(Br)cc(S(=O)(=O)NCCN3CCOCC3)c21
inactive: growth inhibition [1] -5.94% | growth inhibition [2] -6.43% | viability increase [3] -2.94% | viability [4] 94.7% | inhibition [5] 1.69% | RAM network inhibition [6] 2.57%

CCOC(=O)c1ccc(NC(=O)N(CC)CC)cc1
inactive: growth inhibition [1] -7.39% | growth inhibition [2] -1.5% | viability increase [3] -0.97% | viability [4] 97.4% | inhibition [5] 0.865% | RAM network inhibition [6] 2.51%
